Sampled rows, rich in hits. Any-hit rate of the full collection: about 2.2%.
miR-122 sensor – inhibitors of miR-122 in Huh7 cells. Huh7 miR-122 Renilla luciferase sensor, 48 h; neutral wells = 0, positive control = 100. activation (reporter increase), % at 12.5 µM. hit rate 0.3% among 340,000. AID 602342;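 active = mean replicate activation score at least 90 and every replicate individually at or above 90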;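 also: higher luciferase means less miR-122 activity so hits act as miR-122 inhibitors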
FGF22 binding-1 – FGF22 (human) thermal shift binding. AID 651658. activity (Tm shift, normalised), % at 9.99 µM. Q9HCT0. recombinant FGF22 thermal shift, SYPRO orange fluorescence; percent of sucrose octasulfate shift, DMSO zero. hit rate 1.5% among 340,000;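 active = mean Tm shift, scaled 0 neutral to 100 positive control, at about 1.3% or above, every replicate too, limit read from the data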
Target sequence (Q9HCT0 whole entry, looked up): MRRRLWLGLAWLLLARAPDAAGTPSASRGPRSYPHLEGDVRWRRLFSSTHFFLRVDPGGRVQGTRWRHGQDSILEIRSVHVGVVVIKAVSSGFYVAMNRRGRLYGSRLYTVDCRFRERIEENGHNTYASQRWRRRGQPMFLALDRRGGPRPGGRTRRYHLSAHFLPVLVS
Jurkat NFkB inh – lowers PMA/ionomycin-induced NF-kB signal in Jurkat cells; PMA/ionomycin-induced NF-kB luciferase reporter, luminescence; inhibition, % at 4 µM; hit rate 0.53% among 330,000; AID 435003; in the data active = inhibition above about 50%
NR2E3 ag-1 – activates human NR2E3 receptor; inhibition of corepressor binding, % at 3.98 µM; CHO-S Gal4-NCOR/VP16-NR2E3 two-hybrid, luciferase; AID 602229; Q9Y5X4; hit rate 0.35% among 360,000;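 active = inhibition above the mean of all tested compounds plus 3 SD, cut at about 70% in these data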;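 also: 0% = DMSO with NR2E3 transfected cells and 100% = cells lacking NR2E3 construct; higher means lower luciferase signal from less NR2E3 corepressor binding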
Target sequence (Q9Y5X4 whole entry, looked up, the tested form may be a part): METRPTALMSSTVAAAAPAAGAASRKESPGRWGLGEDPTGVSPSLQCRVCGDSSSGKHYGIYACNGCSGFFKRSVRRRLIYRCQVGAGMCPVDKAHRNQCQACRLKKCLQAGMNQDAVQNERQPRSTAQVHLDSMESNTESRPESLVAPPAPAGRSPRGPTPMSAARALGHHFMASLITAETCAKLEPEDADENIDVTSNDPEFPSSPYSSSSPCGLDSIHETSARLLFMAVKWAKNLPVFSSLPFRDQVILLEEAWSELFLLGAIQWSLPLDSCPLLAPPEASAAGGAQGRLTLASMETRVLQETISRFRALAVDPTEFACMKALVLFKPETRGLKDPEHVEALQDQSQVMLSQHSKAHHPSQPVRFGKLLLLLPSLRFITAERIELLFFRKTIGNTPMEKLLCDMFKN
697 NFkB inh – inhibitors of the PMA/ionomycin-induced NF-kB reporter in 697 B cells. 697 B-cell NF-kB luciferase reporter, 16 h. inhibition, % at 4 µM. hit rate 0.33% among 330,000. AID 435022; in the data active = inhibition above about 35%
NR2E3 ag-2 – activates human photoreceptor nuclear receptor NR2E3. Q9Y5X4. GST-NR2E3/biotin-RetCOR TR-FRET, 1536-well. inhibition of corepressor binding, % at 4.78 µM. hit rate 0.12% among 320,000. AID 2300;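 active = percent inhibition above the cutoff of mean plus 3 SD of all tested compounds, set per screening campaign, cut at about 20% in these data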;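 also: 0% = DMSO wells and 100% = biotin wells as full block of FRET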
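Material: NR2E3–RetCOR corepressor complex / Incubation: Compound–protein incubation for 5 h at 4 °C / Dosing: compound at 4.8 µM, single dose / Detection: time-resolved FRET / Benchmarks: high control biotin, low control 0.6% DMSO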
FGF22 binding-2 – FGF22 (human) binding in thermal shift; thermal shift activity, °C (ΔTm) at 38 µM; recombinant FGF22 thermal shift, SYPRO orange fluorescence; shares compounds with FGF22 binding-1; hit rate 2% among 1,000; AID 720646;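 active = fitted rise in melting shift crosses a set limit at or below the top valid dose tested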
FGF22 TSA DP – binds human FGF22 shifting its melting temperature | shares compounds with FGF22 binding-1 | Thermal shift assay, SYPRO orange, melting temperature shift | Tm shift (activity), % at 38 µM | 50 tested, under 10 active | AID 743017;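 active = compounds whose fitted dose curve of melting temperature shift rises past a set threshold within the tested doses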
TSA no protein – shows thermal shift signal without protein, FGF22 counter-screen; AID 743019; AC50, µM (titrated, usually from 38 µM); compound-only SYPRO orange thermal shift counter-screen, no protein; hit rate 2% among 1,000; shares compounds with FGF22 binding-1;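 active = rising signal whose fitted curve reaches the 0.54 level within the top valid dose, showing a melting point, actives reach about 13 µM in these data; inactive = the rest, including activity in the opposite direction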; also: value is where the raw curve crosses a fixed level and not half-maximal
* marks the source's active call; other numbers are inactive results; i = inactive; x = not tested or not shown; ! = not confirmed by another sample; [ ] = another dose, or the depositor's remark.

SMILES	miR-122 sensor	FGF22 binding-1	Jurkat NFkB inh	NR2E3 ag-1	697 NFkB inh	NR2E3 ag-2	FGF22 binding-2	TSA no protein	others
COc1ccc(S(=O)(=O)Nc2ccc3c(c2)C(=O)N([C@@H](C)CO)C[C@@H](C)[C@@H](CN(C)C)OCCCC[C@@H](C)O3)cc1	5[16.7 µM]	2.1*	x	x	x	x	0.075[42 µM]	i
Cc1ccc2nc(-c3ccc(NC(=O)COCC(=O)O)cc3)sc2c1	x	23*	-59	-104	-68	-2	0.22	i
CCCC#Cc1ccc2c(c1)O[C@H](CN(C)C(C)=O)[C@@H](C)CN([C@@H](C)CO)S2(=O)=O	-4[16.7 µM]	1.5*	x	x	x	x	0.03	i
C[C@H](CO)N1C[C@H](C)[C@@H](CN(C)C(=O)CN(C)C)Oc2ncc(/C=C/c3ccccc3)cc2C1=O	2[16.7 µM]	-1	x	x	x	x	x	x
O=S(=O)(Nc1nnc(C(F)(F)F)s1)c1ccc(Cl)cc1	5	2.6*	-6	-10	11	-1	x	i	FGF22 TSA DP=0
OC[C@@H]1[C@@H](c2ccc(-c3cccnc3)cc2)[C@H]2CN(Cc3ccccn3)CCCCN12	7[16.7 µM]	1.3*	x	x	x	x	0.051	i
C[C@H]1CN([C@@H](C)CO)C(=O)c2cc(NS(=O)(=O)c3ccc(Cl)cc3)ccc2O[C@@H]1CN(C)C(=O)Nc1ccc2c(c1)OCO2	-15[16.7 µM]	2.5*	x	x	x	x	0.11[42 µM]	i
CCCN(C)C[C@@H]1Oc2cc(C#C[C@@H](C)O)ccc2S(=O)(=O)N([C@@H](C)CO)C[C@@H]1C	-6[16.7 µM]	0	x	x	x	x	x	x
CCNC(=O)C[C@H]1CC[C@@H]2[C@H](COc3ccc(NC(=O)Nc4ccc(F)cc4)cc3C(=O)N2C)O1	-8[16.7 µM]	x	x	x	x	x	x	x
COc1cccc(NC(=O)CN2CCN(S(=O)(=O)c3ccc(F)cc3)CC2)c1	9	28*	20	-3	-19	2	0.21	i
O=C(Nc1nccs1)C1CC(=O)N(c2ccc(F)cc2)C1 (centres undefined)	-2	1.4*	19	-20	11	-2	-0.036	i	FGF22 TSA DP=0
O=C(O)C1CSC(c2ccc3c(c2)OCO3)N1 (centres undefined)	x	2.7*	-9	-48	14	-1	0.11	i
CCCC#Cc1ccc2c(c1)O[C@@H](CN(C)S(=O)(=O)c1cccc(OC)c1)[C@H](C)CN([C@H](C)CO)S2(=O)=O	2[16.7 µM]	x	x	x	x	x	x	x
O=C(NCC[C@@H]1CC[C@H](NC(=O)C2CCOCC2)[C@H](CO)O1)Nc1ccc(Cl)cc1	x	1.4*	x	x	x	x	0.011[42 µM]	i
CN1CCC(C)(C(=O)Nc2cccc3c2CCCC3)C1 (centres undefined)	-3	19*	x	-6	x	x	0.001	i
Cc1ccc(-n2c(O)c(C=NC3CCS(=O)(=O)C3)c3ccccc3c2=O)cc1C (centres undefined)	-2	1.7*	6	-33	11	2	0.035	i
Cc1ccc(C(=O)Nc2nc(=O)n(C(=O)CC(C)C)s2)cc1	x	0	-3	-8	-3	1	x	x
COCC(=O)N1[C@@H](CO)[C@@H](c2ccccc2)[C@@H]1CNC(=O)c1ccccn1	25[16.7 µM]	-1	x	x	x	x	x	x
Cc1cccc(Cn2ncc(Cl)c(Cl)c2=O)c1	15	39*	4	22	4	2	0.012	i
CN(C)CCCNC(=O)[C@H]1[C@H](CO)[C@H]2Cn3c(ccc(C4=CCCC4)c3=O)[C@@H]1N2Cc1cocn1	x	0	x	x	x	x	x	x
COc1ccc(CNC(=O)C[C@@H]2CC[C@H](NS(=O)(=O)c3cccc(OC)c3)[C@@H](CO)O2)cc1	x	0	x	x	x	x	x	x
Cc1ccc(S(=O)(=O)N[C@@H]2C=C[C@@H](CC(=O)N3CCc4ccccc4C3)O[C@@H]2CO)cc1	x	1.3*	x	x	x	x	0.12	i
C[C@H](CO)N1C[C@H](C)[C@@H](CN(C)C(=O)Nc2ccc3c(c2)OCO3)Oc2c(NC(=O)c3cnccn3)cccc2C1=O	1[16.7 µM]	6.3*	x	x	x	x	0.054[42 µM]	i
Cc1ccc(-c2ccc3c(c2)O[C@H](CN(C)Cc2cncnc2)[C@H](C)CN([C@@H](C)CO)S3(=O)=O)cc1	-57[16.7 µM]	x	x	x	x	x	x	x
O=C(N/N=C/c1ccsc1)c1c[nH]c2ccccc12	x	3.7*	-49	-49	-92	0	-0.063	i
SMILES	miR-122 sensor	FGF22 binding-1	Jurkat NFkB inh	NR2E3 ag-1	697 NFkB inh	NR2E3 ag-2	FGF22 binding-2	TSA no protein	others
CN1C(=O)c2cc(NC(=O)Cc3ccccc3)ccc2OC[C@@H]2O[C@H](CC(=O)O)CC[C@H]21	-25[16.7 µM]	1.4*	x	x	x	x	0.054	i
COCC(=O)N(C)C[C@@H]1Oc2cc(C#C[C@H](C)O)ccc2S(=O)(=O)N([C@@H](C)CO)C[C@H]1C	37[16.7 µM]	36*	x	x	x	x	0.021[42 µM]	i
O=C(C[C@H]1C[C@@H]2c3cc(NS(=O)(=O)c4ccccc4)ccc3O[C@@H]2[C@H](CO)O1)N1CCCCC1	-1[16.7 µM]	0	x	x	x	x	x	x
CCOC(=O)Cn1c2ccccc2n2nc(CCC(=O)O)c(=O)nc12	3	19*	-4	18	9	5	0.081	i
Cc1ccc(N(C)C)cc1	x	0	x	x	x	x	x	x
COc1ccccc1-c1cn(CC[C@H]2CC[C@H](NC(=O)CCN3CCCCC3)[C@@H](CO)O2)nn1	x	0	x	x	x	x	x	x
C[C@@H]1CCCCO[C@@H](CN(C)C(=O)Nc2ccc3c(c2)OCO3)[C@@H](C)CN([C@H](C)CO)C(=O)c2cc(NC(=O)c3ccccc3)ccc2O1	9[16.7 µM]	0	x	x	x	x	x	x
CC(C)N(C[C@H]1[C@H](c2ccccc2)[C@@H](CO)N1S(C)(=O)=O)C(=O)CN(C)C	-33[16.7 µM]	1.2*	x	x	x	x	0.088	i
CCn1nccc1C(=O)Nc1ccccc1OC	4	0	-11	-2	-11	2	x	x
Nc1nc(O)c(Sc2ccccc2[N+](=O)[O-])c(=O)[nH]1	-1	1.9*	-20	16	-2	-3	0.026	i
O=C(Nc1cc(Br)c(O)c(Br)c1)c1cccc(NC(=O)c2ccco2)c1	-2	0	-4	-3	8	-2	x	x
O=C(N/N=C/c1ccc(O)c(O)c1)N/N=C/c1ccc(O)c(O)c1	x	1.4*	-12	-55	-33	x	0.13	i
CCCN(C)C[C@@H]1OCCCC[C@@H](C)Oc2ccc(NC(=O)NC(C)C)cc2C(=O)N([C@@H](C)CO)C[C@@H]1C	-3[16.7 µM]	1.4*	x	x	x	x	0.066	i

Screening results: PubChem BioAssay, several laboratories
